Data set [1] in a line: Selectivity index, ratio of IC50 for african green monkey (Cercopithecus aethiops) Vero cells to IC50 for Plasmodium falciparum 3D7. It counts as toxicity, cell-based. To be noted: read-out: Ratio IC50. Put shortly: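 P. falciparum 3D7 was tested by SYBR Green I fluorescence at 0.5% parasitaemia: two-fold dilutions from 500 ng/mL (seven concentrations), duplicate wells, 72 h, then lysis buffer with dye. Vero cells (1 × 10⁴/well) got MTT after 72 h with compound. Each IC₅₀ came from non-linear regression dose–response curves; selectivity index is the Vero/3D7 ratio.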

In data set [2] the test system is Plasmodium falciparum. The data set is described as follows: Antimalarial activity against chloroquine-sensitive Plasmodium falciparum 3D7 after 72 hrs by SYBR Green assay. To be noted: 3D7, 72 h.
Data set [3] deals with Plasmodium yoelii. The data set is described as follows: Antiplasmodial activity as reduced parasitaemia against chloroquine-resistant Plasmodium yoelii N67 infected Swiss mice (Mus musculus) at 50 mg/kg/day after 4 days. It counts as functional. On the set-up: scale not given: the % may be the effect or the level left. Put shortly:
(§1)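 Swiss mice inoculated on day 0 with 1×10⁶ P. yoelii N-67 parasitized RBC. Groups of five received 50 mg/kg/day intraperitoneally, once daily on days 0–3, as aqueous suspensions with a few drops of Tween 80. Parasitaemia read from thin blood smears. Percent suppression calculated from the group mean against untreated infected controls.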

For data set [4], the system named is Plasmodium yoelii. The data set is described as follows: Antiplasmodial activity as reduced parasitaemia against chloroquine-resistant Plasmodium yoelii N67 infected Swiss mice (Mus musculus) at 50 mg/kg/day intraperitoneal dose after 10 days. It counts as functional. On the set-up: scale not given: the % may be the effect or the level left. The procedure, abridged: as §1

Data set [5] concerns Plasmodium yoelii. Description: Antiplasmodial activity as reduced parasitaemia against chloroquine-resistant Plasmodium yoelii N67 infected Swiss mice (Mus musculus) at 10 mg/kg/day peroral dose after 4 days. On the set-up: scale not given: the % may be the effect or the level left. To be noted: route oral. Type of data set: functional. Put shortly:
(§2)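 Swiss mice inoculated on day 0 with 1×10⁶ P. yoelii N-67 parasitized RBC. […] Parasitaemia read from thin blood smears. Percent suppression calculated from the group mean against untreated infected controls.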

Data set [6] deals with Plasmodium yoelii. The data set is described as follows: Antiplasmodial activity as reduced parasitaemia against chloroquine-resistant Plasmodium yoelii N67 infected Swiss mice (Mus musculus) at 10 mg/kg/day peroral dose over 10 days. Type of data set: functional. The following applies: route oral. On the set-up: scale not given: the % may be the effect or the level left. Put shortly: as §2

≈ marks a conversion by molar mass, not a printed value.

One may read the IC50 as the concentration that inhibits the measured activity by half. Take `O=C1S/C(=N\c2ccccc2)N(CCCNc2ccnc3cc(Cl)ccc23)C1=O`: the selectivity ratio in data set [1] is 637. The same compound had an IC50 in data set [2] of 0.011 µg/mL (≈ 0.026 µM).
For `O=C1C(=O)N(c2ccccc2Cl)C(=S)N1CCCNc1ccnc2cc(Cl)ccc12`, the selectivity ratio in data set [1] worked out at 122. In addition, the IC50 in data set [2] was determined as 0.0397 µg/mL (≈ 0.0864 µM).
The matching figures for `O=C1C(=O)N(c2ccccc2)C(=S)N1CCCNc1ccnc2cc(Cl)ccc12`: 65.5 and 0.151 µg/mL (≈ 0.354 µM).
`S=C(NCCCNc1ccnc2cc(Cl)ccc12)Nc1ccccc1Cl`: the selectivity ratio in data set [1] stood at 1110. The same compound came in with an Activity in data set [3] of 16.82%. This compound also gave an IC50 in data set [2] of 0.0102 µg/mL (≈ 0.0251 µM).
Turning to `S=C(NCCNc1ccnc2cc(Cl)ccc12)Nc1ccccc1`, in data set [1], the selectivity ratio worked out at 997. In addition, in data set [2], the IC50 came to 0.00922 µg/mL (≈ 0.0258 µM).
Regarding `C=CCNC(=S)NCCNc1ccnc2cc(Cl)ccc12`, the selectivity ratio in data set [1] was determined as 668. The IC50 in data set [2] stood at 0.0261 µg/mL (≈ 0.0814 µM).
With `CCCC/N=C1\SC(=O)C(=O)N1CCCNc1ccnc2cc(Cl)ccc12`, in data set [1], the selectivity ratio amounted to 256. In data set [2], this compound came in with an IC50 of 0.011 µg/mL (≈ 0.0272 µM).
In the case of `S=C(NCCCNc1ccnc2cc(Cl)ccc12)Nc1ccccc1`, in data set [1], the selectivity ratio turned out to be 968. Besides, the IC50 in data set [2] was 0.01 µg/mL (≈ 0.027 µM).
The matching figures for `C=CCNC(=S)NCCCNc1ccnc2cc(Cl)ccc12`: 582 and 0.042 µg/mL (≈ 0.125 µM).
For `C=CCN1C(=O)C(=O)N(CCCNc2ccnc3cc(Cl)ccc23)C1=S`, the selectivity ratio in data set [1] was 80.4. In data set [2], the IC50 was 0.0548 µg/mL (≈ 0.141 µM).
For the compound `CCCCNC(=S)NCCNc1ccnc2cc(Cl)ccc12`, the selectivity ratio in data set [1] is 750. Further, the Activity in data set [3] is reported as 99.27%; in data set [4], 50.5%. In data set [2], it took 0.00607 µg/mL (≈ 0.018 µM) to reach half-maximal inhibition (IC50).
Consider `C=CC/N=C1\SC(=O)C(=O)N1CCNc1ccnc2cc(Cl)ccc12`, for which the selectivity ratio in data set [1] is 603. The IC50 in data set [2] came to 0.0324 µg/mL (≈ 0.0865 µM).
`O=C1C(=O)N(c2ccccc2)C(=S)N1CCNc1ccnc2cc(Cl)ccc12`: in data set [1], the selectivity ratio stood at 118. Further, inhibition in data set [2] was half-maximal at 0.119 µg/mL (≈ 0.29 µM) (IC50).
Take `CCCC/N=C1\SC(=O)C(=O)N1CCNc1ccnc2cc(Cl)ccc12`: the selectivity ratio in data set [1] came out at 480. In data set [2], this compound yielded an IC50 of 0.0174 µg/mL (≈ 0.0446 µM).
The matching figures for `C=CCN1C(=O)C(=O)N(CCNc2ccnc3cc(Cl)ccc23)C1=S`: 141 and 0.104 µg/mL (≈ 0.278 µM).
In the case of `CCN(CC)CCCC(C)Nc1ccnc2cc(Cl)ccc12` (centres undefined) [CHLOROQUINE], the Activity is 99.05% in data set [5] and 73.92% in data set [6].
On to `S=C(NCCNc1ccnc2cc(Cl)ccc12)Nc1ccccc1Cl`, for which, in data set [1], the selectivity ratio came to 332. The IC50 in data set [2] worked out at 0.0205 µg/mL (≈ 0.0524 µM).
As for `CCCCN1C(=O)C(=O)N(CCCNc2ccnc3cc(Cl)ccc23)C1=S`, the selectivity ratio in data set [1] is 27.2. Also, in data set [2], half-maximal inhibition (IC50) was put at 0.0697 µg/mL (≈ 0.172 µM).
`C=CC/N=C1\SC(=O)C(=O)N1CCCNc1ccnc2cc(Cl)ccc12`: the selectivity ratio in data set [1] was 475. The compound further came in with an IC50 in data set [2] of 0.112 µg/mL (≈ 0.287 µM).
Turning to `O=C1S/C(=N\c2ccccc2Cl)N(CCNc2ccnc3cc(Cl)ccc23)C1=O`, the selectivity ratio in data set [1] stood at 543. This compound also registered an Activity in data set [3] of 5.45%. In addition, in data set [2], the IC50 is 0.0121 µg/mL (≈ 0.0272 µM).
For the compound `O=C1S/C(=N\c2ccccc2Cl)N(CCCNc2ccnc3cc(Cl)ccc23)C1=O`, in data set [1], the selectivity ratio came out at 434. This compound gave an IC50 in data set [2] of 0.0175 µg/mL (≈ 0.0381 µM).
Take `CCCCNC(=S)NCCCNc1ccnc2cc(Cl)ccc12`: the selectivity ratio in data set [1] was determined as 600. The same compound came in with an IC50 in data set [2] of 0.0118 µg/mL (≈ 0.0337 µM).
For `CCCCN1C(=O)C(=O)N(CCNc2ccnc3cc(Cl)ccc23)C1=S`, in data set [1], the selectivity ratio is 406. For the same compound, in data set [2], the IC50 is 0.0331 µg/mL (≈ 0.0846 µM).
`O=C1S/C(=N\c2ccccc2)N(CCNc2ccnc3cc(Cl)ccc23)C1=O`: in data set [1], the selectivity ratio came to 605. For the same compound, half-maximal inhibition in data set [2] (IC50) required 0.0295 µg/mL (≈ 0.0718 µM).
Regarding `O=C1C(=O)N(c2ccccc2Cl)C(=S)N1CCNc1ccnc2cc(Cl)ccc12`, in data set [1], the selectivity ratio stood at 3.36. The compound further returned an IC50 in data set [2] of 0.199 µg/mL (≈ 0.448 µM).

The values are drawn from ChEMBL document CHEMBL1138607, “Synthesis of novel thiourea, thiazolidinedione and thioparabanic acid derivatives of 4-aminoquinoline as potent antimalarials” (Bioorg Med Chem Lett, 2009).
